Reference: ChEMBL document CHEMBL1121910, “N-(Methanesulfonyl)-16-phenoxyprostaglandincarboxamides: tissue-selective, uterine stimulants” (1981)

Assays:
Cavia porcellus [1] = assay: Percent protection against histamine-induced bronchoconstriction in conscious guinea pig.; type: functional; design: concentration or dose not given beside the values
Cavia porcellus [2] = assay: Relative ability to cause abortion in conscious guinea pigs compared to PGE-2.; type: functional
Canis familiaris [3] = assay: Compound versus PGE-2 (0.1 ug/kg, iv) was tested for effects on blood pressure in anesthetized dogs; type: functional, Canis lupus familiaris
In short: (§1)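 Anesthetized dogs responsive to PGE2 (at least two per compound); iv dosing. Blood pressure threshold dose expressed relative to PGE2 reference at 0.1 μg/kg iv; direction noted as depressor (−) or pressor (+).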

Cavia porcellus [4] = species: Cavia porcellus; assay: Relative spasmogenic potency in an in vitro guinea pig uteri assay.; type: functional
Rattus norvegicus = assay: Relative potency (50 ug/kg) for inhibition of pentagastrin-stimulated gastric acid secretion in anesthetized rats; type: functional, Stomach
Canis familiaris [5] = assay: Compound versus PGE-2 (0.1 ug/kg, iv) was tested for effects on blood pressure in anesthetized dogs; Depressor; type: functional, Canis lupus familiaris; in short: as §1
Mus musculus [6] = assay: Relative potency of compound versus PGE-2 (0.3-3.0mg/mL, iv)for induction of diarrhoea in conscious mice; type: functional
In short: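 Groups of six conscious mice, iv. Relative potency was estimated from concentration-response curves for diarrhea induction against PGE2 given at 0.3–3.0 mg/kg iv.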

Mus musculus [7] = assay: Relative potency of compound versus PGE-2 (0.3-3.0mg/mL, iv) for induction of diarrhoea in conscious mice; Depressor; type: functional
Mus musculus [8] = assay: Relative potency of compound versus PGE-2 (0.3-3.0mg/mL, iv) for induction of diarrhoea in conscious mice; NE = no effect at one tenth the minimum effective dose for PGE-2; type: functional, organism-based
Mus musculus [9] = assay: Relative potency of compound versus PGE-2 (0.3-3.0mg/mL, iv) for induction of diarrhoea in conscious mice; NE = no effect at 10 times the ED50 for PGE-2; type: functional, organism-based
Canis familiaris [10] = assay: Compound versus PGE-2 (0.1 ug/kg, iv) was tested for effects on blood pressure in anesthetized dogs; Pressor; type: functional, Canis lupus familiaris; in short: as §1

Row | Compound | Protection (Cavia porcellus [1]) [%] | Relative potency (Cavia porcellus [2]) | Relative potency (Canis familiaris [3]) | Relative potency (Cavia porcellus [4]) | Relative potency (Rattus norvegicus) | Relative threshold dose (Canis familiaris [5]) | Relative potency (Mus musculus [6]) | Relative potency (Mus musculus [7]) | Relative potency (Canis familiaris [5]) | Relative potency (Mus musculus [8]) | Relative potency (Mus musculus [9]) | Relative threshold dose (Canis familiaris [10])
1 | CS(=O)(=O)NC(=O)CCC/C=C\C[C@@H]1C(/C=C/[C@@H](O)COc2ccccc2)[C@H](O)C[C@@H]1O (stereo not given in full) | 3 | 1000 | 10 | 10 |  |  |  |  |  |  |  | 
2 | O=C(CCC/C=C\C[C@H]1C(=O)C[C@@H](O)C1/C=C/[C@@H](O)COc1ccccc1)NS(=O)(=O)c1ccccc1 (stereo not given in full) | 13 | 1000 | <0.5 | 5 | 370 |  |  |  |  |  |  | 
3 | CCCCC(C)(C)[C@H](O)/C=C/C1[C@H](O)CC(=O)[C@@H]1C/C=C\CCCC(=O)O (stereo not given in full) | 41 | <100 |  | 33 | 400 | 10 | 5300 |  |  |  |  | 
4 | CS(=O)(=O)NC(=O)CCC/C=C\C[C@H]1C(=O)C[C@@H](O)C1/C=C/[C@@H](O)CCc1ccccc1 (stereo not given in full) | 0 | <100 | 2.5 | 75 |  |  |  | 2.5 |  |  |  | 
5 | CS(=O)(=O)NC(=O)CCC/C=C\C[C@H]1C(=O)C[C@@H](O)C1/C=C/[C@@H](O)COc1ccc(Cl)cc1 (stereo not given in full) | 9 | 10000 |  | 90 | 1200 |  |  |  | 0.5 |  |  | 
6 | CS(=O)(=O)NC(=O)CCC/C=C\C[C@H]1C(=O)C=CC1/C=C/[C@@H](O)COc1ccccc1 (stereo not given in full) | 9 | <100 |  | 0.2 | 200 | 2.5 | 10 |  |  |  |  | 
7 | CS(=O)(=O)NC(=O)CCC/C=C\C[C@H]1C(=O)C[C@@H](O)C1/C=C/[C@@H](O)COc1cccc(C(F)(F)F)c1 (stereo not given in full) | 16 | <100 | <0.5 | 0.5 |  |  |  |  |  | No effect |  | 
8 | CS(=O)(=O)NC(=O)CCC/C=C\C[C@H]1C(=O)C[C@@H](O)[C@@H]1/C=C/[C@@H](O)COc1ccccc1 [SULPROSTONE] | 10 | 3000 |  | 115 | 450 |  |  |  | 0.5 |  |  | 
9 | CCCCC[C@H](O)/C=C/[C@H]1[C@H](O)CC(=O)[C@@H]1C/C=C\CCCC(=O)O [DINOPROSTONE] | 100 | 100 |  | 100 | 100 |  | 100 |  |  |  |  | 
10 | O=C(O)CCC/C=C\C[C@H]1C(=O)C[C@@H](O)C1/C=C/[C@@H](O)COc1ccccc1 (stereo not given in full) | 9 | 300 |  | 75 | 530 | 10 | 150 |  |  |  |  | 
11 | COc1cccc(OC[C@H](O)/C=C/C2[C@H](O)CC(=O)[C@@H]2C/C=C\CCCC(=O)NS(C)(=O)=O)c1 (stereo not given in full) | 25 | <1000 | <0.5 | 1 | 0 |  |  |  |  |  | No effect | 
12 | CS(=O)(=O)NC(=O)CCC/C=C\CC1=C(/C=C/[C@@H](O)COc2ccccc2)CCC1=O | 0 | <100 |  | 1.2 | 80 |  | 60 |  |  |  |  | 10
13 | CS(=O)(=O)NC(=O)CCC/C=C\C[C@H]1C(=O)C[C@@H](O)C1/C=C/[C@@H](O)COc1cccs1 (stereo not given in full) | 28 | 300 | 0.5 | 50 |  |  |  |  |  |  |  | 
14 | CS(=O)(=O)NC(=O)CCC/C=C\C[C@H]1C(=O)C[C@@H](O)C1/C=C/[C@@H](O)COc1cccc(Cl)c1 (stereo not given in full) | 28 | 1000 |  | 46 | 140 |  |  |  |  |  |  | 
15 | Cc1cccc(OC[C@H](O)/C=C/C2[C@H](O)CC(=O)[C@@H]2C/C=C\CCCC(=O)NS(C)(=O)=O)c1 (stereo not given in full) | 44 | <1000 |  | 4 | 125 |  |  |  | 0.5 | No effect |  | 
16 | COc1ccc(OC[C@H](O)/C=C/C2[C@H](O)CC(=O)[C@@H]2C/C=C\CCCC(=O)NS(C)(=O)=O)cc1 (stereo not given in full) | 13 | < 1000 | <0.5 | 10 | 600 |  |  |  |  |  |  | 
17 | CS(=O)(=O)NC(=O)CCC/C=C\C[C@H]1C(=O)C[C@@H](O)C1/C=C/[C@@H](O)COc1ccc(F)cc1 (stereo not given in full) | 3 | 3000 |  | 120 |  |  |  |  |  |  |  | 
18 | CCS(=O)(=O)NC(=O)CCC/C=C\C[C@H]1C(=O)C[C@@H](O)C1/C=C/[C@@H](O)COc1ccccc1 (stereo not given in full) | 9 | 3000 |  | 85 |  |  |  |  | 1 |  |  | 
